# Where “and” joins values, the source holds several entries; their conditions need not be identical. Identical values can stand only once.
# Experiment: Phase I 3+3 dose escalation: MTD and dose-limiting toxicities
# Type: in vivo, human
# Conditions: for maximum tolerated dose (MTD): Asian patients
# How it was run: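 Open-label 3+3 escalation run separately for each schedule. Test compound given as a 2-h IV infusion every 3 weeks: A on day 1 (100, 200, 250, 300 mg, up to 400), B on days 1 and 8 (50, 100, 150, 200 mg, up to 250). MTD was the highest dose with DLT in ≤1 of 6 patients in course 1. Graded by CTCAE v3.0. Up to 18 patients treated at the MTD.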
structure (smiles),measurement,setting,value
CC[C@@H]1C(=O)N(C)c2cnc(Nc3ccc(C(=O)N[C@H]4CC[C@H](N5CCN(CC6CC6)CC5)CC4)cc3OC)nc2N1C(C)C [volasertib],time of occurrence of DLTs,both schedules,8–15 treatment days
same,patients with DLTs during course 1,"expansion cohort schedule A, 300 mg",Four patients
same,patients with DLTs,"expansion cohort schedule B, 150 mg",None
same,patients with thrombocytopenia (grade 4) as DLT in first course,"schedule A, 300 mg (MTD)",Two patients
same,patients with a DLT related to neutropenia,"schedule A, 300 mg (MTD), 17 patients",Four patients
same,DLTs during course 1,"schedule A, 300 mg (n=6), dose escalation",No DLTs
same,duration of febrile neutropenia reported as DLT,"schedule A, 300 mg, two patients",3 days and 4 days
same,patients with DLTs in first treatment course,"schedule A, 350 mg (n=3)",All three patients
same,maximum tolerated dose (MTD),schedule A: 2-h i.v. infusion day 1 every 3 weeks,300 mg
same,DLTs of thrombocytopenia (grade 4),schedule B,no DLTs
same,patients with DLTs in first treatment course,"schedule B, 200 mg (n=3)",two out of three patients
same,maximum tolerated dose (MTD),schedule B: 2-h i.v. infusion days 1 and 8 every 3 weeks,150 mg
same,DLTs after intra-individual dose escalation from MTD to a higher dose,"up to 350 mg (schedule A, 3 patients) and 200 mg (schedule B, 1 patient)",No DLTs

# From article PMC4021529 (British Journal of Cancer, 2014)
